Assay results of several laboratories.
Lines come from different studies, so protocols differ.
Target: Serine/threonine-protein kinase 38 (STK38, Homo sapiens, UniProt Q15208)

CCN1CCN(Cc2ccc(NC(=O)c3ccc(C)c(Oc4ccnc5[nH]ccc45)c3)cc2C(F)(F)F)CC1  inhibition (target engagement in cells, inhibitor, chemoproteomics; A-375; 5 µM): -0.846%
N#CC1c2c([nH]c3c(Cl)c(Cl)ccc23)C(=O)NC12CCCCC2 (racemic)  ΔTm (thermal stability, DSF; 10 µM): 0.6 °C
CN([C@@H]1CCc2c(CC(=O)O)c3cc(S(C)(=O)=O)ccc3n2C1)S(=O)(=O)c1ccc(F)cc1  remaining binding (cell-free assay, competition with immobilised ligand; 1 µM): 85%
Cn1c2c(c3ccc(Cl)c(Cl)c31)C(C#N)C1(CCNCC1)NC2=O (racemic)  ΔTm (thermal stability, DSF; 10 µM): 0.4 °C
O=C1Nc2ccc(Cl)cc2C1=Cc1cc(Cl)c(O)c(Cl)c1  remaining signal (cell-free assay; 0.5 µM): 85.4%
Cc1sc(C(=O)NC2COC2)cc1-n1cc(NC(=O)Nc2c(F)cccc2Cl)cn1  remaining activity (enzyme activity, inhibitor; 10 µM): 91.5%
CC/C(=N\NC(=O)NCc1cccc(O)c1)c1ccc(O)c(C)c1O  inhibition (enzyme activity, inhibitor; 0.1 µM): 18.8%
Cc1c(NC(=O)c2cc(C(N)=O)nc3cc(F)ccc23)c(C(F)(F)F)nn1Cc1ccc(C#N)cc1  remaining binding (cell-free assay, competition with immobilised ligand; 1 µM): 94%
CCN1CCC2(CC1)NC(=O)c1c(c3ccc(Cl)c(Cl)c3n1C)C2C#N (racemic)  ΔTm (thermal stability, DSF; 10 µM): 0.1 °C
C[C@H](c1ccnc(Nc2nc3ccc(-c4cc(N(C)C)ncn4)cc3[nH]2)c1)N1CCN(C(=O)CC(F)(F)F)CC1  remaining binding (cell-free assay, competition with immobilised ligand; 0.1 µM): 100%
Cn1c2c(c3ccc(Cl)c(Cl)c31)C(C#N)C(C)(C)NC2=O (stereo not drawn)  ΔTm (thermal stability, DSF; 10 µM): 0.1 °C
c1ccc(N2CCN(Cc3nc4ccccc4[nH]3)CC2)nc1  remaining binding (binding, competition with immobilised ligand; 1 µM): 89%
CC1(C)NC(=O)c2[nH]c3c(Cl)c(Cl)ccc3c2C1C#N (stereo not drawn)  ΔTm (thermal stability, DSF; 10 µM): -0.1 °C
CCC(=N\O)/C(C)=C/c1ccc(F)cc1  remaining binding (cell-free assay, competition with immobilised ligand; 1 µM): 94%
CCN1CCN(Cc2ccc(NC(=O)c3ccc(C)c(/C=C/c4cnc5[nH]ccc5c4OC)c3)cc2C(F)(F)F)CC1  inhibition (target engagement in cells, inhibitor, chemoproteomics; A-375; 0.5 µM): -0.843%
CN1CCC2(CC1)NC(=O)c1c(c3ccc(Cl)c(Cl)c3n1C)C2C#N (racemic)  ΔTm (thermal stability, DSF; 10 µM): 0 °C
O=S(=O)(NC1CCC(c2cc(F)ccc2F)(S(=O)(=O)c2ccc(Cl)cc2)CC1)C(F)(F)F (stereo not drawn)  remaining binding (cell-free assay, competition with immobilised ligand; 1 µM): 100%
C[S+]([O-])c1ccc(-c2nc(-c3ccncc3)c(-c3ccc(F)cc3)[nH]2)cc1 (stereo not drawn)  remaining signal (cell-free assay; 0.5 µM): 105%
